Experimental data taken from ChEMBL document CHEMBL1123265, “Synthesis and antihypertensive activity of 4-(cyclic amido)-2H-1-benzopyrans” (1986).

Key:
Format in all cases: functional
Rattus norvegicus [1] = experiment: Maximum fall in blood pressure was evaluated at an oral dose of 0.3 mg/kg in (SHR) spontaneous hypertensive rats
How it was run: (§1)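 Conscious spontaneously hypertensive rats (Okamoto-derived, 14–24 weeks old; systolic pressure >180 mmHg counted as hypertensive), six or more per dose level. Given orally by dosing needle into the esophagus as solution or suspension in 1% w/v methylcellulose. Systolic pressure read by tail cuff, each reading the mean of at least six recordings, taken before dosing and at intervals up to 6 h; maximum fall recorded.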

Rattus norvegicus [2] = experiment: Maximum fall in blood pressure was evaluated at an oral dose of 1.0 mg/kg in (SHR) spontaneous hypertensive rats; how it was run: as §1
Rattus norvegicus [3] = experiment: Maximum fall in blood pressure was evaluated at an oral dose of 0.1 mg/kg in (SHR) spontaneous hypertensive rats; how it was run: as §1
Rattus norvegicus [4] = experiment: Maximum fall in blood pressure was evaluated at an oral dose of 10.0 mg/kg in (SHR) spontaneous hypertensive rats; how it was run: as §1
Rattus norvegicus [5] = experiment: Maximum fall in blood pressure was evaluated at an oral dose of 10 mg/kg in (SHR) spontaneous hypertensive rats; how it was run: as §1
Rattus norvegicus [6] = experiment: Maximum fall in blood pressure was evaluated at an oral dose of 3.0 mg/kg in (SHR) spontaneous hypertensive rats; how it was run: as §1
Rattus norvegicus [7] = experiment: Maximum fall in blood pressure was evaluated at an oral dose of 0.03 mg/kg in (SHR) spontaneous hypertensive rats; how it was run: as §1

Row | SMILES | Max fall in blood pressure (Rattus norvegicus [1]) [%] | Max fall in blood pressure (Rattus norvegicus [2]) [%] | other results
1 | CC1(C)C=C(N2CCCC2=O)c2cc(C#N)ccc2O1 | 47 |  | 
2 | CC1(C)Oc2ccc(C#N)cc2C(N2CCSC2=O)[C@@H]1O (stereo partly specified) | 27 | 30 | 
3 | CC1(C)Oc2ccc(C#N)cc2C(N2CCNCC2=O)[C@@H]1O (stereo partly specified) | 53 |  | Max fall in blood pressure (Rattus norvegicus [3]): 28%
4 | CC1(C)Oc2ccc(C#N)cc2C(N2CCCCCC2=O)[C@@H]1O (stereo partly specified) |  | 10 | 
5 | CC1(C)Oc2ccc(C=O)cc2C(N2CCCC2=O)[C@@H]1O (stereo partly specified) |  |  | Max fall in blood pressure (Rattus norvegicus [4]): 25%
6 | CC1(C)Oc2c(cccc2[N+](=O)[O-])C(N2CCCC2=O)[C@@H]1O (stereo partly specified) |  | 7 | 
7 | CC1(C)C=C(N2CCCCC2=O)c2cc(C#N)ccc2O1 | 25 | 55 | 
8 | CC(=O)Nc1cc2c(cc1[N+](=O)[O-])C(N1CCCC1=O)[C@H](O)C(C)(C)O2 (stereo partly specified) | 62 |  | Max fall in blood pressure (Rattus norvegicus [3]): 37%
9 | CC1(C)Oc2ccc(C#N)cc2C(N2CC[N+](C)(C)CC2=O)[C@@H]1O.[I-] (stereo partly specified) |  | 9 | 
10 | COC(=O)c1ccc2c(c1)C(N1CCCCC1=O)[C@H](O)C(C)(C)O2 (stereo partly specified) | 13 | 42 | 
11 | CC1(C)Oc2ccc(C#N)cc2C(N2CCCC2)[C@@H]1O (stereo partly specified) | 21 | 29 | Max fall in blood pressure (Rattus norvegicus [3]): 8%
12 | CC1(C)Oc2ccc(C#N)cc2C(N2CCCC2=O)[C@@H]1OC=O (stereo partly specified) | 31 | 36 | 
13 | CC1Oc2ccc([N+](=O)[O-])cc2C(N2CCCC2=O)[C@@H]1O (stereo partly specified) |  |  | Max fall in blood pressure (Rattus norvegicus [4]): 34%
14 | CC(=O)c1ccc2c(c1)C(N1CCCCC1=O)[C@H](O)C(C)(C)O2 (stereo partly specified) | 29 | 66 | 
15 | CC1(C)Oc2ccc(C#N)cc2C(N2CCCCCCC2=O)[C@@H]1O (stereo partly specified) |  |  | Max fall in blood pressure (Rattus norvegicus [4]): 11%
16 | CC1(C)Oc2ccc(C#N)cc2C(N2CCSCC2=O)[C@@H]1O (stereo partly specified) |  | 9 | Max fall in blood pressure (Rattus norvegicus [5]): 12%
17 | CC1(C)CC(N2CCCC2=O)c2cc(C#N)ccc2O1 (stereo unspecified) |  | 15 | Max fall in blood pressure (Rattus norvegicus [6]): 45%
18 | CC1(C)Oc2ccc(C#N)cc2C(N2OCCC2=O)[C@@H]1O (stereo partly specified) |  |  | Max fall in blood pressure (Rattus norvegicus [4]): 19%
19 | CC1(C)Oc2ccc(Cl)cc2C(N2CCCC2=O)[C@@H]1O (stereo partly specified) |  | 8 | Max fall in blood pressure (Rattus norvegicus [5]): 37%
20 | CC1(C)Oc2ccc([N+](=O)[O-])cc2C(N2CCCC2=O)[C@@H]1O (stereo partly specified) | 27 | 63 | 
21 | CC(=O)c1ccc2c(c1)C(N1CCCC1=O)[C@H](O)C(C)(C)O2 (stereo partly specified) | 33 | 56 | 
22 | COC(=O)c1ccc2c(c1)C(N1CCCC1=O)[C@H](O)C(C)(C)O2 (stereo partly specified) | 11 | 20 | Max fall in blood pressure (Rattus norvegicus [5]): 44%
23 | CC1(C)Oc2cc([N+](=O)[O-])c(N)cc2C(N2CCCC2=O)[C@@H]1O (stereo partly specified) |  | 25 | 
24 | CC1(C)Oc2ccc(C#N)cc2C(N2CCCCC2=O)[C@@H]1O (stereo partly specified) | 49 | 59 | Max fall in blood pressure (Rattus norvegicus [7]): 27%; Max fall in blood pressure (Rattus norvegicus [3]): 46%
25 | CC(=O)c1ccc2c(c1)C(N1CCCC1=O)=CC(C)(C)O2 |  | 48 | 

Row | SMILES | Max fall in blood pressure (Rattus norvegicus [1]) [%] | Max fall in blood pressure (Rattus norvegicus [2]) [%] | other results
26 | CC1(C)Oc2ccc(C#N)cc2C(N2CCCC2=O)[C@@H]1O (stereo partly specified) | 39 | 47 | Max fall in blood pressure (Rattus norvegicus [3]): 13%
27 | CC(=O)c1ccc2c(c1)C(N1CCN(C(=O)c3ccc(F)cc3)CC1=O)[C@H](O)C(C)(C)O2 (stereo partly specified) |  |  | Max fall in blood pressure (Rattus norvegicus [4]): 16%
28 | CC1(C)Oc2ccc(C#N)cc2C(N2CCN(Cc3ccccc3)CC2=O)[C@@H]1O (stereo partly specified) | 26 | 35 | Max fall in blood pressure (Rattus norvegicus [3]): 10%
29 | CC1(C)C=C(N2CCSC2=O)c2cc(C#N)ccc2O1 | 9 | 27 | 
30 | CC(=O)Nc1cc2c(cc1[N+](=O)[O-])OC(C)(C)[C@@H](O)C2N1CCCC1=O (stereo partly specified) |  | 3 | Max fall in blood pressure (Rattus norvegicus [6]): 14%
31 | CN1CCCN(C2=CC(C)(C)Oc3ccc(C#N)cc32)C1=O |  | 29 | 
32 | CC1(C)C=C(N2CCCCCC2=O)c2cc(C#N)ccc2O1 |  | 15 | Max fall in blood pressure (Rattus norvegicus [5]): 36%
33 | CC1(C)Oc2ccc(C#N)cc2C(N2CCOCC2=O)[C@@H]1O (stereo partly specified) | 26 | 27 | 
34 | CC1(C)C=C(N2CCCC2=O)c2cc([N+](=O)[O-])ccc2O1 |  | 68 | 
35 | CC1(C)Oc2ccccc2C(N2CCCC2=O)[C@@H]1O (stereo partly specified) |  |  | Max fall in blood pressure (Rattus norvegicus [5]): 9%
36 | CC1(C)Oc2cc([N+](=O)[O-])ccc2C(N2CCCC2=O)[C@@H]1O (stereo partly specified) | 12 | 56 | Max fall in blood pressure (Rattus norvegicus [5]): 68%
37 | CC(=O)N1CCN(C2c3cc(C#N)ccc3OC(C)(C)[C@H]2O)C(=O)C1 (stereo partly specified) |  | 17 | Max fall in blood pressure (Rattus norvegicus [6]): 23%
38 | CC1(C)Oc2ccc(C#N)cc2C(N2CCN(C(=O)c3ccco3)CC2=O)[C@@H]1O (stereo partly specified) |  | 15 | Max fall in blood pressure (Rattus norvegicus [6]): 43%
39 | CC1(C)Oc2ccc(C#N)cc2C(N2CCN(C(=O)c3ccccc3)CC2=O)[C@@H]1O (stereo partly specified) |  |  | Max fall in blood pressure (Rattus norvegicus [4]): 14%
40 | CN1CCCN(C2c3cc(C#N)ccc3OC(C)(C)[C@H]2O)C1=O (stereo partly specified) |  | 23 | 
41 | CCCCN1CCN(C2c3cc(C#N)ccc3OC(C)(C)[C@H]2O)C(=O)C1 (stereo partly specified) | 48 | 61 | Max fall in blood pressure (Rattus norvegicus [3]): 18%
42 | CC1(C)Oc2ccc(C#N)cc2C(N2CCOC2=O)[C@@H]1O (stereo partly specified) | 20 | 29 | 
43 | CC1(C)C=C(N2CCCC2=O)c2cc(Cl)ccc2O1 |  |  | Max fall in blood pressure (Rattus norvegicus [4]): 36%
44 | CC(=O)O[C@H]1C(N2CCCC2=O)c2cc(C#N)ccc2OC1(C)C (stereo partly specified) |  | 30 | Max fall in blood pressure (Rattus norvegicus [6]): 39%
45 | CC1(C)Oc2ccc(C#N)cc2C(N2CCCC2=S)[C@@H]1O (stereo partly specified) | 39 |  | Max fall in blood pressure (Rattus norvegicus [3]): 16%
46 | O=C1CCCN1C1c2cc([N+](=O)[O-])ccc2OC[C@H]1O (stereo partly specified) |  |  | Max fall in blood pressure (Rattus norvegicus [4]): 5%
47 | CN1CCN(C2c3cc(C#N)ccc3OC(C)(C)[C@H]2O)C(=O)C1 (stereo partly specified) | 37 |  | Max fall in blood pressure (Rattus norvegicus [3]): 20%
48 | CC1(C)Oc2ccc(C#N)cc2C(N2CCCC2=O)C1O (single isomer, unassigned) [CROMAKALIM] | 47 |  | Max fall in blood pressure (Rattus norvegicus [3]): 31%
49 | CC1(C)Oc2ccc(C#N)cc2[C@@H](N2CCCC2=O)[C@@H]1O (single isomer, unassigned) [LEVCROMAKALIM] |  | 23 | Max fall in blood pressure (Rattus norvegicus [4]): 46%
50 | COC(=O)C1=C(C)NC(C)=C(C(=O)OC)C1c1ccccc1[N+](=O)[O-] [NIFEDIPINE] |  | 13 | Max fall in blood pressure (Rattus norvegicus [6]): 27%; Max fall in blood pressure (Rattus norvegicus [4]): 36%
